ChEMBL document CHEMBL3407388, “Synthesis, anticancer activity and molecular docking studies on a series of heterocyclic trans-cyanocombretastatin analogues as antitubulin agents” (2015)

Tests used:
Type in all cases: functional
[1] = tested on: SF-295; test: Cytotoxicity against human SF295 cells assessed as growth inhibition after 48 hrs by SRB assay; details: SF-295, 48 h
Procedure, shortened: (§1)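 NCI 60-cell panel; compounds passing a single-dose screen (10−5 M, 48 h) were tested at five 10-fold dilutions (10−4 to 10−8 M) with 48 h drug exposure. GI50 is the molar concentration giving 50% reduction in net cell growth relative to cell numbers on day 0.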

[2] = Cytotoxicity against human OVCAR5 cells assessed as growth inhibition after 48 hrs by SRB assay; details: OVCAR-5, 48 h; procedure, shortened: as §1
[3] = tested on: A498; test: Cytotoxicity against human A498 cells assessed as growth inhibition after 48 hrs by SRB assay; details: A498, 48 h; procedure, shortened: as §1
[4] = tested on: KM12; test: Cytotoxicity against human KM12 cells assessed as growth inhibition after 48 hrs by SRB assay; details: KM12, 48 h; procedure, shortened: as §1
[5] = Cytotoxicity against human HCT116 cells assessed as growth inhibition after 48 hrs by SRB assay; details: HCT-116, 48 h; procedure, shortened: as §1
[6] = tested on: M14; test: Cytotoxicity against human M14 cells assessed as growth inhibition after 48 hrs by SRB assay; details: M14, 48 h; procedure, shortened: as §1
[7] = tested on: SW-620; test: Cytotoxicity against human SW620 cells assessed as growth inhibition after 48 hrs by SRB assay; details: SW-620, 48 h
[8] = tested on: MCF7; test: Cytotoxicity against human MCF7 cells assessed as growth inhibition after 48 hrs by SRB assay; details: MCF7, 48 h; procedure, shortened: as §1
[9] = Cytotoxicity against human OVCAR8 cells assessed as growth inhibition after 48 hrs by SRB assay; details: OVCAR-8, 48 h; procedure, shortened: as §1
[10] = tested on: MDA-MB-435; test: Cytotoxicity against human MDA-MB-435 cells assessed as growth inhibition after 48 hrs by SRB assay; details: MDA-MB-435, 48 h; procedure, shortened: as §1
[11] = tested on: NCI-H460; test: Cytotoxicity against human NCI-H460 cells assessed as growth inhibition after 48 hrs by SRB assay; details: NCI-H460, 48 h; procedure, shortened: as §1
[12] = Cytotoxicity against human NCI-ADR-RES cells assessed as growth inhibition after 48 hrs by SRB assay; procedure, shortened: as §1
[13] = tested on: 786-0; test: Cytotoxicity against human 786-0 cells assessed as growth inhibition after 48 hrs by SRB assay; details: 786-0, 48 h; procedure, shortened: as §1
[14] = tested on: HL-60(TB); test: Cytotoxicity against human HL-60(TB) cells assessed as growth inhibition after 48 hrs by SRB assay; details: HL-60, 48 h
Procedure, shortened: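 NCI 60-cell panel, leukemia subpanel. Five-dose screen at 10-fold dilutions from 10−4 to 10−8 M with 48 h drug exposure. GI50 is the molar concentration giving 50% reduction in net cell growth compared with cell numbers on day 0.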

[15] = Cytotoxicity against human OVCAR4 cells assessed as growth inhibition after 48 hrs by SRB assay; details: OVCAR-4, 48 h; procedure, shortened: as §1
[16] = tested on: U-251; test: Cytotoxicity against human U251 cells assessed as growth inhibition after 48 hrs by SRB assay; details: U-251, 48 h
[17] = tested on: MDA-MB-231; test: Cytotoxicity against human MDA-MB-231 cells assessed as growth inhibition after 48 hrs by SRB assay; details: MDA-MB-231, 48 h; procedure, shortened: as §1
[18] = Cytotoxicity against human HCT15 cells assessed as growth inhibition after 48 hrs by SRB assay; details: HCT-15, 48 h; procedure, shortened: as §1
[19] = tested on: SK-OV-3; test: Cytotoxicity against human SKOV3 cells assessed as growth inhibition after 48 hrs by SRB assay; details: SK-OV-3, 48 h; procedure, shortened: as §1
[20] = tested on: RPMI-8226; test: Cytotoxicity against human RPMI8226 cells assessed as growth inhibition after 48 hrs by SRB assay; details: RPMI-8226, 48 h; procedure, shortened: as §1
[21] = tested on: HCC 2998; test: Cytotoxicity against human HCC2998 cells assessed as growth inhibition after 48 hrs by SRB assay; details: HCC 2998, 48 h; procedure, shortened: as §1
[22] = tested on: NCI-H226; test: Cytotoxicity against human NCI-H226 cells assessed as growth inhibition after 48 hrs by SRB assay; details: NCI-H226, 48 h; procedure, shortened: as §1
[23] = tested on: RXF 393; test: Cytotoxicity against human RXF393 cells assessed as growth inhibition after 48 hrs by SRB assay; details: RXF 393, 48 h; procedure, shortened: as §1
[24] = tested on: SK-MEL-5; test: Cytotoxicity against human SK-MEL-5 cells assessed as growth inhibition after 48 hrs by SRB assay; details: SK-MEL-5, 48 h; procedure, shortened: as §1
[25] = tested on: NCI-H23; test: Cytotoxicity against human NCI-H23 cells assessed as growth inhibition after 48 hrs by SRB assay; details: NCI-H23, 48 h; procedure, shortened: as §1
[26] = tested on: LOX IMVI; test: Cytotoxicity against human LOXIMVI cells assessed as growth inhibition after 48 hrs by SRB assay; procedure, shortened: as §1
[27] = tested on: BT-549; test: Cytotoxicity against human BT549 cells assessed as growth inhibition after 48 hrs by SRB assay; details: BT-549, 48 h; procedure, shortened: as §1
[28] = tested on: IGROV-1; test: Cytotoxicity against human IGROV1 cells assessed as growth inhibition after 48 hrs by SRB assay; details: IGROV-1, 48 h; procedure, shortened: as §1
[29] = Cytotoxicity against human UACC62 cells assessed as growth inhibition after 48 hrs by SRB assay; details: UACC-62, 48 h
[30] = tested on: TK-10; test: Cytotoxicity against human TK10 cells assessed as growth inhibition after 48 hrs by SRB assay; details: TK-10, 48 h
[31] = tested on: MOLT-4; test: Cytotoxicity against human MOLT4 cells assessed as growth inhibition after 48 hrs by SRB assay; details: MOLT-4, 48 h; procedure, shortened: as §1
[32] = Cytotoxicity against human PC3 cells assessed as growth inhibition after 48 hrs by SRB assay; details: PC-3, 48 h; procedure, shortened: as §1
[33] = tested on: SNB-19; test: Cytotoxicity against human SNB19 cells assessed as growth inhibition after 48 hrs by SRB assay; details: SNB-19, 48 h; procedure, shortened: as §1
[34] = Cytotoxicity against human UO31 cells assessed as growth inhibition after 48 hrs by SRB assay; details: UO-31, 48 h
[35] = tested on: SNB-75; test: Cytotoxicity against human SNB75 cells assessed as growth inhibition after 48 hrs by SRB assay; details: SNB-75, 48 h
[36] = tested on: K562; test: Cytotoxicity against human K562 cells assessed as growth inhibition after 48 hrs by SRB assay; details: K562, 48 h; procedure, shortened: as §1
[37] = tested on: SF-539; test: Cytotoxicity against human SF539 cells assessed as growth inhibition after 48 hrs by SRB assay; details: SF-539, 48 h; procedure, shortened: as §1
[38] = tested on: SN12C; test: Cytotoxicity against human SN12C cells assessed as growth inhibition after 48 hrs by SRB assay; procedure, shortened: as §1
[39] = Cytotoxicity against human Hs578T cells assessed as growth inhibition after 48 hrs by SRB assay; details: Hs-578T; procedure, shortened: as §1
[40] = tested on: DU-145; test: Cytotoxicity against human DU145 cells assessed as growth inhibition after 48 hrs by SRB assay; details: DU-145, 48 h; procedure, shortened: as §1
[41] = Cytotoxicity against human OVCAR3 cells assessed as growth inhibition after 48 hrs by SRB assay; details: OVCAR-3, 48 h; procedure, shortened: as §1
[42] = tested on: SF-268; test: Cytotoxicity against human SF268 cells assessed as growth inhibition after 48 hrs by SRB assay; details: SF-268, 48 h; procedure, shortened: as §1
[43] = tested on: HT-29; test: Cytotoxicity against human HT-29 cells assessed as growth inhibition after 48 hrs by SRB assay; details: HT-29, 48 h; procedure, shortened: as §1

With `COc1ccc(/C(C#N)=C/c2c[nH]c3ccccc23)cc1OC` the GI50 [1] was 4.92 µM, the GI50 [2] was > 100 µM and the GI50 [3] was 3.36 µM. The GI50 [4] was 4.04 µM, the GI50 [5] was 35.5 µM and the GI50 [6] was 3.75 µM. The GI50 [7] was 3.53 µM, the GI50 [8] was 3.1 µM and the GI50 [9] was 7.38 µM. For the same molecule, the GI50 [10] was 3.95 µM, the GI50 [11] was 4.51 µM and the GI50 [12] was 1.7 µM. The GI50 [13] was 14.1 µM, the GI50 [14] was 4.57 µM and the GI50 [15] was 22.1 µM. It also gave a GI50 [16] of 4.97 µM, a GI50 [17] of 7.18 µM and a GI50 [18] of 3.7 µM. It also gave a GI50 [19] of 11.9 µM, a GI50 [20] of 3.96 µM and a GI50 [21] of 12.6 µM. For the same molecule, the GI50 [22] was 20.9 µM, the GI50 [23] was 4.48 µM and the GI50 [24] was 4.27 µM. It also gave a GI50 [25] of 7.19 µM, a GI50 [26] of 5.32 µM and a GI50 [27] of 5.38 µM. It also gave a GI50 [28] of 21 µM, a GI50 [29] of 6.98 µM and a GI50 [30] of 13.2 µM. It also gave a GI50 [31] of 3.99 µM, a GI50 [32] of 7.85 µM and a GI50 [33] of 24.2 µM. The GI50 [34] was 14.3 µM, the GI50 [35] was 6.04 µM and the GI50 [36] was 1.65 µM. It also gave a GI50 [37] of 8.42 µM, a GI50 [38] of 8.1 µM and a GI50 [39] of 12.9 µM. It also gave a GI50 [40] of 22.6 µM, a GI50 [41] of 5.68 µM and a GI50 [42] of 18.9 µM. The GI50 [43] was 3.32 µM.
Work on `COc1cc(/C(C#N)=C/c2nc3ccccc3s2)cc(OC)c1OC` yielded a GI50 [1] of 0.508 µM, a GI50 [2] of 0.347 µM and a GI50 [3] of 0.198 µM. The GI50 [4] was 0.278 µM, the GI50 [5] was 0.052 µM and the GI50 [6] was 0.193 µM. It also gave a GI50 [7] of 0.038 µM, a GI50 [8] of 0.034 µM and a GI50 [9] of 0.438 µM. The GI50 [10] was 0.021 µM, the GI50 [11] was 0.336 µM and the GI50 [12] was 0.059 µM. It also gave a GI50 [13] of 1.06 µM, a GI50 [14] of 0.066 µM and a GI50 [15] of 3.86 µM. The GI50 [16] was 1.65 µM, the GI50 [17] was 0.992 µM and the GI50 [18] was 0.045 µM. It also gave a GI50 [19] of 0.626 µM, a GI50 [20] of 0.237 µM and a GI50 [21] of 0.297 µM. For the same molecule, the GI50 [22] was 0.844 µM, the GI50 [23] was 0.148 µM and the GI50 [24] was 0.1 µM. The GI50 [25] was 3.25 µM, the GI50 [26] was 0.073 µM and the GI50 [27] was 12.2 µM. It also gave a GI50 [28] of 1.27 µM, a GI50 [29] of 0.052 µM and a GI50 [30] of 0.063 µM. For the same molecule, the GI50 [31] was 9.2 µM, the GI50 [32] was 0.341 µM and the GI50 [33] was 2.49 µM. It also gave a GI50 [34] of 0.083 µM, a GI50 [35] of 0.145 µM and a GI50 [36] of 0.051 µM. The GI50 [37] was 0.097 µM, the GI50 [38] was 0.515 µM and the GI50 [39] was 1.29 µM. The GI50 [40] was 0.333 µM, the GI50 [41] was 0.031 µM and the GI50 [42] was 1.03 µM. The GI50 [43] was 0.037 µM.
